High-throughput results as filed in PubChem BioAssay.
Compounds with a hit are over-represented: about 2.9% of the library has one in this group of screens.
SIAE primary = human SIAE inhibition, primary screen. Q9HAT2. SIAE FP-Rh probe binding, fluorescence polarization. inhibition, % at 9.66 µM. 370,000 tested, 0.69% active. AID 1053197;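 active means inhibition above a cutoff: mean of compounds within the control limits plus 3 SD of those, cut at about 17% in these data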;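 further: 0% = plate median of compound wells and 100% = probe without SIAE protein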
PRMT1 FP inh = blocks human protein arginine methyltransferase 1; 370,000 tested, 1.3% active; AID 652257; Q99873; recombinant PRMT1, activity-based probe fluorescence polarization; inhibition, % at 2.79 µM;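 active means inhibition above about 21% made by adding two undisclosed values, limit read from the data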
ABHD4 inh = inhibits mouse alpha/beta hydrolase domain 4 | purified mABHD4, FP-Rh probe fluorescence polarization | Q8VD66 | AID 720543 | 370,000 tested, 0.54% active | inhibition, % at 8.92 µM;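 active means inhibition exceeding the mean over every tested compound plus 3 SD, cut at about 30% in these data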;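 further: 0% = plate median of compound wells and 100% = S159A mutant with DMSO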
Target sequence (Q8VD66 whole entry, looked up, the tested form may be a part): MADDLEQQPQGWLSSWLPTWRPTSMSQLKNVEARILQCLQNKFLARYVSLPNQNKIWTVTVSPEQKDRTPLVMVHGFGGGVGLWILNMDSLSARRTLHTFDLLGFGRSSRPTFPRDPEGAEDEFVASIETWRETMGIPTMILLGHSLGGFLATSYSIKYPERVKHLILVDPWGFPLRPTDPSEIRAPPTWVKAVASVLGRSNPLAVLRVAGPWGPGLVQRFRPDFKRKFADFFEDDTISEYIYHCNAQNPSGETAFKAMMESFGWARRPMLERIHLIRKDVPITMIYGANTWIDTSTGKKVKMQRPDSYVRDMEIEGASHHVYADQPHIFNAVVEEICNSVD
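Doses – 8.92 µM, single dose · Material – wild-type mouse ABHD4 protein · Replication – single well per compound (singlicate) · Measure – percent inhibition of probe binding, normalized to plate controls · Schedule – 45 min compound pre-incubation plus 60 min probe step, 25 °C · Detection – fluorescence polarization with parallel and perpendicular emission, 525/598 nm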
TCR CD3 inh = blocks the human TCR-CD3 interaction. TAMRA-labeled TCR probe fluorescence, biochemical. inhibition, % at 9.4 µM. 360,000 tested, 0.37% active. AID 651800; in the data active means inhibition above about 19%;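 further: recombinant mutant TCR 2C K166C tagged with TAMRA read by polarization; 0% = receptor in buffer alone and 100% = receptor with positive control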
PAD4 FP inh = inhibitors of human PAD4; 330,000 tested, 0.41% active; inhibition, % at 6.36 µM; AID 485272; recombinant PAD4, RCA probe fluorescence polarization;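 active means percent inhibition above a cutoff equal to the mean of all tested compounds plus 3 SD, cut at about 15% in these data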;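 further: 0% = PAD4 with RCA probe and DMSO and 100% = probe without PAD4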
HTRA1 inh = blocks human HTRA1 serine peptidase; recombinant HTRA1, FP-rhodamine activity-based probe, fluorescence polarization; inhibition, % at 5.96 µM; 340,000 tested, 0.5% active; AID 504803; in the data active means inhibition above about 36%;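 further: 0% = enzyme with DMSO and 100% = wells lacking enzyme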
Starred values were filed as active, the others as inactive.

`CN(C)c1ccc(N2C(=O)CSC2=S)cc1` gave SIAE primary -15, PRMT1 FP inh 23*, ABHD4 inh 29, TCR CD3 inh -46, PAD4 FP inh -37 and HTRA1 inh 19.
`Cc1ccc(S(=O)(=O)Nc2cc(C(C(=O)OC(C)C)C(=O)C(F)(F)F)c(O)c3ccccc23)c(C)c1` (stereo not given) gave SIAE primary -1, PRMT1 FP inh 25*, ABHD4 inh 0, TCR CD3 inh -4, PAD4 FP inh 8 and HTRA1 inh -20.
`OC1OC2COC(c3ccccc3)OC2C(O)C1O` (stereo not given) gave SIAE primary 3, PRMT1 FP inh -1, ABHD4 inh -1 and TCR CD3 inh 4.
For CS(=O)(=O)N1CCC[C@]2(CC[C@H](CCC#N)O2)C1 the results were SIAE primary -2, PRMT1 FP inh -2 and ABHD4 inh -2.
Screening CCOC(=O)CC[C@@H]1CC[C@]2(CCCN(C(=O)c3ccccc3)C2)O1 returned SIAE primary 14, PRMT1 FP inh -1 and ABHD4 inh -1.
For Fc1ccccc1-c1n[nH]c(=S)n1/N=C/c1c[nH]c2ccccc12 the results were SIAE primary 2, PRMT1 FP inh 24*, ABHD4 inh 2, TCR CD3 inh -9, PAD4 FP inh 0 and HTRA1 inh -5.
COc1ccc(OCc2nnc(SCC(=O)N(C)Cc3ccccc3)n2N)cc1 was read as SIAE primary -2, PRMT1 FP inh 21*, ABHD4 inh 4, TCR CD3 inh -7, PAD4 FP inh -1 and HTRA1 inh -3.
For O=C(Nc1ccc(Cl)cc1)c1cc2c(cc1O)[nH]c1ccccc12 the results were SIAE primary 51*, PRMT1 FP inh 5, ABHD4 inh 13, TCR CD3 inh 4, PAD4 FP inh -2 and HTRA1 inh 16.
Screening O=C(NCc1cccc(Cl)c1)O[C@H]1CC[C@@]23CCCN2C(=O)CCC[C@H]3C1 returned SIAE primary 0, PRMT1 FP inh -2 and ABHD4 inh 2.
Screening Cn1c2ccc(F)cc2c2ncn(Cc3ccco3)c(=O)c21 returned SIAE primary 6, PRMT1 FP inh 22*, ABHD4 inh -6, TCR CD3 inh 6, PAD4 FP inh 2 and HTRA1 inh -5.
Screening C=CCN(C)CC#Cc1ccccc1C returned SIAE primary 0, PRMT1 FP inh 3 and ABHD4 inh 0.
`CC(C)CSc1nc2ccccc2[nH]1` gave SIAE primary -1, PRMT1 FP inh -1, ABHD4 inh -1, TCR CD3 inh 4, PAD4 FP inh -3 and HTRA1 inh -3.
For CCC(Oc1ccccc1)C(=O)NCCOC (stereo not given) the results were SIAE primary -3, PRMT1 FP inh 22*, ABHD4 inh -6, TCR CD3 inh -3, PAD4 FP inh 3 and HTRA1 inh -2.
Screening CCC(CO)Nc1cccc2c1S(=O)(=O)N(Cc1cn(Cc3ccc(F)cc3)nn1)Cc1ccccc1O2 (stereo not given) returned SIAE primary 0, PRMT1 FP inh 0 and ABHD4 inh -6.
Cc1ccc(C)c(N2C(=N)S/C(=C\c3ccc(-c4ccccc4C(=O)O)o3)C2=O)c1 was read as SIAE primary 2, PRMT1 FP inh 7, ABHD4 inh 34*, TCR CD3 inh -3, PAD4 FP inh -14 and HTRA1 inh -13.
`CN(C)c1ccc(/C=N\NC(=O)c2cccc(S(=O)(=O)N(C)C)c2)cc1` gave SIAE primary 6, PRMT1 FP inh 6 and ABHD4 inh -6.
C#CCN(Cc1ccco1)C(=O)c1nnc2c3cc(OC)ccc3n(S(=O)(=O)c3ccc(OC)cc3)c2n1 was read as SIAE primary -50, PRMT1 FP inh 6, ABHD4 inh 7 and TCR CD3 inh -3.
For C[C@]12CC[C@@H]3c4cc(O)c(O)cc4CC[C@H]3[C@@H]1CC[C@@H]2O the results were SIAE primary -3, PRMT1 FP inh 33*, ABHD4 inh 26, TCR CD3 inh 5, PAD4 FP inh -1 and HTRA1 inh 30.
Cc1cc(Nc2cccc(Cl)c2)nc(NCc2ccccc2)n1 was read as SIAE primary 24*, PRMT1 FP inh -1, ABHD4 inh 19, TCR CD3 inh 0, PAD4 FP inh -3 and HTRA1 inh -29.
